According to ChEMBL document CHEMBL5247578, “Effective synthesis of benzimidazoles-imidazo[1,2-a]pyrazine conjugates: A comparative study of mono-and bis-benzimidazoles for antitumor activity” (Eur J Med Chem, 2019):

Columns and labels:
CCRF-CEM = test: Antiproliferative activity against human CCRF-CEM cells assessed as cell growth inhibition at 10 uM incubated for 48 hrs by sulforhodamine B assay relative to control; type: functional
Outline: (§1)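 Single-dose NCI-60 prescreen at 10^-5 M. Cells in RPMI 1640 with 5% FBS and 2 mM L-glutamine, seeded 5,000–40,000 cells/well with 24 h preincubation, then drug exposure for 48 h at 37 °C under 5% CO2. Growth read by SRB staining of TCA-fixed cells at 515 nm against time-zero and untreated controls. Negative growth values denote cell kill.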

DU-145 = test: Antiproliferative activity against human DU-145 cells assessed as cell growth inhibition at 10 uM incubated for 48 hrs by sulforhodamine B assay relative to control; type: functional
Outline: (§2)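 NCI-60 one-dose prescreen at 10^-5 M. Cells grown in RPMI 1640 with 5% FBS and 2 mM glutamine, preincubated 24 h, then exposed 48 h at 37 °C. Adherent lines TCA-fixed, SRB-stained, A515 read. Growth percent relative to time-zero and control; negative values mean cell kill.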

K562 = test: Antiproliferative activity against human K562 cells assessed as cell growth inhibition at 10 uM incubated for 48 hrs by sulforhodamine B assay relative to control; type: functional
Outline: (§3)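 NCI-60 single-dose screen at 10^-5 M. Cells grown in RPMI 1640 with 5% FBS and 2 mM L-glutamine, plated at 5,000–40,000 cells/well, and preincubated 24 h. Drug (DMSO stock) added and incubated 48 h at 37 °C, 5% CO2. Adherent cells fixed with cold TCA, stained with 0.4% SRB in 1% acetic acid, dye solubilized in 10 mM trizma base, A515 read. Percent growth taken against time-zero and untreated control.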

NCI-H226 = test: Antiproliferative activity against human NCI-H226 cells assessed as cell growth inhibition at 10 uM incubated for 48 hrs by sulforhodamine B assay relative to control; type: functional; outline: as §3
Hs-578T = test: Antiproliferative activity against human Hs-578T cells assessed as cell growth inhibition at 10 uM incubated for 48 hrs by sulforhodamine B assay relative to control; type: functional; outline: as §3
RPMI-8226 = test: Antiproliferative activity against human RPMI-8226 cells assessed as cell growth inhibition at 10 uM incubated for 48 hrs by sulforhodamine B assay relative to control; type: functional; outline: as §3
T47D = test: Antiproliferative activity against human T47D cells assessed as cell growth inhibition at 10 uM incubated for 48 hrs by sulforhodamine B assay relative to control; type: functional; outline: as §3
[1] = n-Octanol/phosphate buffer partition coefficient, logP of the compound at pH 7.4 incubated for 85 mins by shake-flask method; type: physicochemical
Outline: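 Octanol–water partition by shake-flask: n-octanol with 0.15 M phosphate buffer pH 7.4 at 10:1 volumes. Buffer-phase absorbance read before mixing, then shaken 50 min and centrifuged at 2500 rpm for 35 min. Buffer absorbance read again; P = (Ai−Af)/Af × Vw/Vo.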

NCI-H522 = test: Antiproliferative activity against human NCI-H522 cells assessed as cell growth inhibition at 10 uM incubated for 48 hrs by sulforhodamine B assay relative to control; type: functional; outline: as §3
HOP-92 = test: Antiproliferative activity against human HOP-92 cells assessed as cell growth inhibition at 10 uM incubated for 48 hrs by sulforhodamine B assay relative to control; type: functional; outline: as §2
HCC 2998 = test: Antiproliferative activity against human HCC 2998 cells assessed as cell growth inhibition at 10 uM incubated for 48 hrs by sulforhodamine B assay relative to control; type: functional; outline: as §2
OVCAR-8 = test: Antiproliferative activity against human OVCAR-8 cells assessed as cell growth inhibition at 10 uM incubated for 48 hrs by sulforhodamine B assay relative to control; type: functional; outline: as §3
SK-MEL-5 = test: Antiproliferative activity against human SK-MEL-5 cells assessed as cell growth inhibition at 10 uM incubated for 48 hrs by sulforhodamine B assay relative to control; type: functional; outline: as §3
SNB-19 = test: Antiproliferative activity against human SNB-19 cells assessed as cell growth inhibition at 10 uM incubated for 48 hrs by sulforhodamine B assay relative to control; type: functional; outline: as §3
MOLT-4 = test: Antiproliferative activity against human MOLT-4 cells assessed as cell growth inhibition at 10 uM incubated for 48 hrs by sulforhodamine B assay relative to control; type: functional; outline: as §3
UO-31 = test: Antiproliferative activity against human UO-31 cells assessed as cell growth inhibition at 10 uM incubated for 48 hrs by sulforhodamine B assay relative to control; type: functional; outline: as §3
IGROV-1 = test: Antiproliferative activity against human IGROV-1 cells assessed as cell growth inhibition at 10 uM incubated for 48 hrs by sulforhodamine B assay relative to control; type: functional; outline: as §3
U-251 = test: Antiproliferative activity against human U-251 cells assessed as cell growth inhibition at 10 uM incubated for 48 hrs by sulforhodamine B assay relative to control; type: functional; outline: as §3
KM12 = test: Antiproliferative activity against human KM12 cells assessed as cell growth inhibition at 10 uM incubated for 48 hrs by sulforhodamine B assay relative to control; type: functional; outline: as §3
HCT-15 = test: Antiproliferative activity against human HCT-15 cells assessed as cell growth inhibition at 10 uM incubated for 48 hrs by sulforhodamine B assay relative to control; type: functional; outline: as §2
786-0 = test: Antiproliferative activity against human 786-0 cells assessed as cell growth inhibition at 10 uM incubated for 48 hrs by sulforhodamine B assay relative to control; type: functional; outline: as §1
SK-MEL-2 = test: Antiproliferative activity against human SK-MEL-2 cells assessed as cell growth inhibition at 10 uM incubated for 48 hrs by sulforhodamine B assay relative to control; type: functional; outline: as §3
UACC-62 = test: Antiproliferative activity against human UACC-62 cells assessed as cell growth inhibition at 10 uM incubated for 48 hrs by sulforhodamine B assay relative to control; type: functional; outline: as §3
HT-29 = test: Antiproliferative activity against human HT-29 cells assessed as cell growth inhibition at 10 uM incubated for 48 hrs by sulforhodamine B assay relative to control; type: functional; outline: as §3
LOX IMVI = test: Antiproliferative activity against human LOX IMVI cells assessed as cell growth inhibition at 10 uM incubated for 48 hrs by sulforhodamine B assay relative to control; type: functional; outline: as §3
HL-60 = test: Antiproliferative activity against human HL-60 cells assessed as cell growth inhibition at 10 uM incubated for 48 hrs by sulforhodamine B assay relative to control; type: functional; outline: as §2
A549 = test: Antiproliferative activity against human A549 cells assessed as cell growth inhibition at 10 uM incubated for 48 hrs by sulforhodamine B assay relative to control; type: functional; outline: as §1
RXF 393 = test: Antiproliferative activity against human RXF 393 cells assessed as cell growth inhibition at 10 uM incubated for 48 hrs by sulforhodamine B assay relative to control; type: functional; outline: as §3
ACHN = test: Antiproliferative activity against human ACHN cells assessed as cell growth inhibition at 10 uM incubated for 48 hrs by sulforhodamine B assay relative to control; type: functional; outline: as §1
MDA-MB-468 = test: Antiproliferative activity against human MDA-MB-468 cells assessed as cell growth inhibition at 10 uM incubated for 48 hrs by sulforhodamine B assay relative to control; type: functional; outline: as §3
SR = test: Antiproliferative activity against human SR cells assessed as cell growth inhibition at 10 uM incubated for 48 hrs by sulforhodamine B assay relative to control; type: functional; outline: as §3
MDA-MB-231 = test: Antiproliferative activity against human MDA-MB-231 cells assessed as cell growth inhibition at 10 uM incubated for 48 hrs by sulforhodamine B assay relative to control; type: functional; outline: as §3
A498 = test: Antiproliferative activity against human A498 cells assessed as cell growth inhibition at 10 uM incubated for 48 hrs by sulforhodamine B assay relative to control; type: functional; outline: as §1
PC-3 = test: Antiproliferative activity against human PC-3 cells assessed as cell growth inhibition at 10 uM incubated for 48 hrs by sulforhodamine B assay relative to control; type: functional; outline: as §3
NCI-H23 = test: Antiproliferative activity against human NCI-H23 cells assessed as cell growth inhibition at 10 uM incubated for 48 hrs by sulforhodamine B assay relative to control; type: functional; outline: as §3
SF-539 = test: Antiproliferative activity against human SF-539 cells assessed as cell growth inhibition at 10 uM incubated for 48 hrs by sulforhodamine B assay relative to control; type: functional; outline: as §3
HCT-116 = test: Antiproliferative activity against human HCT-116 cells assessed as cell growth inhibition at 10 uM incubated for 48 hrs by sulforhodamine B assay relative to control; type: functional; outline: as §2
TK-10 = test: Antiproliferative activity against human TK-10 cells assessed as cell growth inhibition at 10 uM incubated for 48 hrs by sulforhodamine B assay relative to control; type: functional; outline: as §3

c1cn2cc(-c3ccsc3)nc(-c3ccc4ncn(C5CCCCC5)c4c3)c2n1
inhibition at 10 µM (CCRF-CEM): 29.2%
inhibition at 10 µM (DU-145): 1.36%
inhibition at 10 µM (K562): 22%
inhibition at 10 µM (NCI-H226): 6.34%
inhibition at 10 µM (Hs-578T): 5.56%
inhibition at 10 µM (RPMI-8226): 37.9%
inhibition at 10 µM (T47D): 63.7%
logD at 1.417 h [1]: 1.81
inhibition at 10 µM (NCI-H522): 10.2%
inhibition at 10 µM (HOP-92): 27.8%
inhibition at 10 µM (HCC 2998): 2.18%
inhibition at 10 µM (OVCAR-8): 12.1%
inhibition at 10 µM (SK-MEL-5): 25%
inhibition at 10 µM (SNB-19): 0.39%
inhibition at 10 µM (MOLT-4): 30%
inhibition at 10 µM (UO-31): 23.1%
inhibition at 10 µM (IGROV-1): 1.51%
inhibition at 10 µM (U-251): 6.09%
inhibition at 10 µM (KM12): 15.4%
inhibition at 10 µM (HCT-15): 1.37%
inhibition at 10 µM (786-0): 6.35%
inhibition at 10 µM (SK-MEL-2): 3.68%
inhibition at 10 µM (UACC-62): 18.4%
inhibition at 10 µM (HT-29): 5.68%
inhibition at 10 µM (LOX IMVI): 4.9%
inhibition at 10 µM (HL-60): 18.4%
inhibition at 10 µM (A549): 3.97%
inhibition at 10 µM (RXF 393): 8.63%
inhibition at 10 µM (ACHN): 5.76%
inhibition at 10 µM (MDA-MB-468): 21.8%
inhibition at 10 µM (SR): 14.3%
inhibition at 10 µM (MDA-MB-231): 1.35%
inhibition at 10 µM (A498): 20.1%
inhibition at 10 µM (PC-3): 19.9%
inhibition at 10 µM (NCI-H23): 10%
inhibition at 10 µM (SF-539): 6.29%
inhibition at 10 µM (HCT-116): 13.3%
inhibition at 10 µM (TK-10): 3.37%
